Test results published in ChEMBL document CHEMBL5058577, “EUbOPEN Chemogenomics Library 2 (Multiplex)” (2022).
Several values for one entry are separate records, joined by “and”; a condition that tells them apart may be missing. Equal values may be shown once.

Test system: Fibroblast
Assay: Multiplex assay against human fibroblast
Type: toxicity, cell-based
Conditions: 10 µM, compound concentration 10 uM
Summary of the method: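 Imaging took place on a CQ1 microscope at 37°C and 5% CO2 once compound had been added to live cells stained at seeding with Hoechst33342, BioTracker Green Microtubule Cytoskeleton Dye, MitoTracker Red and Annexin V Alexa Fluor 680. CellPathfinder machine-learning gating classed cells as Hoechst high-intensity objects or normal cells, classed normal cells as having healthy, pyknosed or fragmented nuclei, and classed pyknosed cells as mitotic or apoptotic. Tubulin, mitochondrial-mass and membrane-permeability phenotypes are per cents of the healthy-nucleus cells.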

## CC(=O)O[C@H]1C(=O)[C@@]2(C)[C@H]([C@H](OC(=O)c3ccccc3)[C@]3(O)C[C@H](OC(=O)[C@H](O)[C@@H](NC(=O)c4ccccc4)c4ccccc4)C(C)=C1C3(C)C)[C@]1(OC(C)=O)CO[C@@H]1C[C@@H]2O [PACLITAXEL]
12 h, replicate 1
  Population Apoptotic (%): 65% and 41%
  Population Fragmented Nuclei (%): 19% and 23%
  Population Healthy Nuclei (%): 63% and 56%
  Population Hoechst High Intensity Objects (%): 5% and 3%
  Population Membrane Permeable-Phenotype (%): 0% and 1%
  Population Mitochondria Different-Phenotype (%): 10% and 9%
  Population Mitotic Cells (%): 34% and 58%
  Population Normal (%): 94% and 96%
  Population Pyknosed Nuclei (%): 16% and 19%
  Population Tubulin-Different-Phenotype (%): 17% and 19%
  Total Cell Count: 167 and 151
12 h, replicate 2
  Population Apoptotic (%): 39% and 43%
  Population Fragmented Nuclei (%): 34% and 32%
  Population Healthy Nuclei (%): 39% and 32%
  Population Hoechst High Intensity Objects (%): 1%
  Population Membrane Permeable-Phenotype (%): 6% and 8%
  Population Mitochondria Different-Phenotype (%): 13% and 19%
  Population Mitotic Cells (%): 60% and 56%
  Population Normal (%): 98%
  Population Pyknosed Nuclei (%): 25% and 34%
  Population Tubulin-Different-Phenotype (%): 44% and 52%
  Total Cell Count: 111 and 142
24 h, replicate 1
  Population Apoptotic (%): 70% and 60%
  Population Fragmented Nuclei (%): 19% and 21%
  Population Healthy Nuclei (%): 63% and 58%
  Population Hoechst High Intensity Objects (%): 1% and 3%
  Population Membrane Permeable-Phenotype (%): 0% and 1%
  Population Mitochondria Different-Phenotype (%): 9% and 13%
  Population Mitotic Cells (%): 29% and 40%
  Population Normal (%): 98% and 96%
  Population Pyknosed Nuclei (%): 16% and 20%
  Population Tubulin-Different-Phenotype (%): 12% and 24%
  Total Cell Count: 164 and 155
24 h, replicate 2
  Population Apoptotic (%): 30% and 62%
  Population Fragmented Nuclei (%): 36% and 27%
  Population Healthy Nuclei (%): 45% and 43%
  Population Hoechst High Intensity Objects (%): 2% and 4%
  Population Membrane Permeable-Phenotype (%): 6% and 11%
  Population Mitochondria Different-Phenotype (%): 10% and 19%
  Population Mitotic Cells (%): 70% and 37%
  Population Normal (%): 97%
  Population Pyknosed Nuclei (%): 18% and 29%
  Population Tubulin-Different-Phenotype (%): 40% and 48%
  Total Cell Count: 114 and 125
48 h, replicate 1
  Population Apoptotic (%): 76% and 84%
  Population Fragmented Nuclei (%): 31% and 28%
  Population Healthy Nuclei (%): 50% and 53%
  Population Hoechst High Intensity Objects (%): 4%
  Population Membrane Permeable-Phenotype (%): 0%
  Population Mitochondria Different-Phenotype (%): 16% and 18%
  Population Mitotic Cells (%): 23% and 16%
  Population Normal (%): 95%
  Population Pyknosed Nuclei (%): 17%
  Population Tubulin-Different-Phenotype (%): 20% and 23%
  Total Cell Count: 177 and 150
48 h, replicate 2
  Population Apoptotic (%): 54% and 56%
  Population Fragmented Nuclei (%): 48% and 41%
  Population Healthy Nuclei (%): 42% and 47%
  Population Hoechst High Intensity Objects (%): 0% and 1%
  Population Membrane Permeable-Phenotype (%): 3% and 8%
  Population Mitochondria Different-Phenotype (%): 9% and 14%
  Population Mitotic Cells (%): 45% and 43%
  Population Normal (%): 100% and 98%
  Population Pyknosed Nuclei (%): 8% and 11%
  Population Tubulin-Different-Phenotype (%): 40% and 54%
  Total Cell Count: 129 and 146
